TRPC4 potent = allosterically enhances the mouse TRPC4 cation channel | HEK293 TRPC4beta/mu-opioid, DAMGO EC20, Fluo-4 Ca2+ flux; active compounds read high | B-score at 10 µM | 310,000 compounds, 0.42% hits | AID 2227;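 active = B-score of calcium response area above 5 SD of library B-scores, with initial fluorescence ratio within 5 SD of library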;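 note: B-score of integrated fluorescence ratio over time as area under calcium response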
Target sequence (Q9QUQ5 whole entry, looked up): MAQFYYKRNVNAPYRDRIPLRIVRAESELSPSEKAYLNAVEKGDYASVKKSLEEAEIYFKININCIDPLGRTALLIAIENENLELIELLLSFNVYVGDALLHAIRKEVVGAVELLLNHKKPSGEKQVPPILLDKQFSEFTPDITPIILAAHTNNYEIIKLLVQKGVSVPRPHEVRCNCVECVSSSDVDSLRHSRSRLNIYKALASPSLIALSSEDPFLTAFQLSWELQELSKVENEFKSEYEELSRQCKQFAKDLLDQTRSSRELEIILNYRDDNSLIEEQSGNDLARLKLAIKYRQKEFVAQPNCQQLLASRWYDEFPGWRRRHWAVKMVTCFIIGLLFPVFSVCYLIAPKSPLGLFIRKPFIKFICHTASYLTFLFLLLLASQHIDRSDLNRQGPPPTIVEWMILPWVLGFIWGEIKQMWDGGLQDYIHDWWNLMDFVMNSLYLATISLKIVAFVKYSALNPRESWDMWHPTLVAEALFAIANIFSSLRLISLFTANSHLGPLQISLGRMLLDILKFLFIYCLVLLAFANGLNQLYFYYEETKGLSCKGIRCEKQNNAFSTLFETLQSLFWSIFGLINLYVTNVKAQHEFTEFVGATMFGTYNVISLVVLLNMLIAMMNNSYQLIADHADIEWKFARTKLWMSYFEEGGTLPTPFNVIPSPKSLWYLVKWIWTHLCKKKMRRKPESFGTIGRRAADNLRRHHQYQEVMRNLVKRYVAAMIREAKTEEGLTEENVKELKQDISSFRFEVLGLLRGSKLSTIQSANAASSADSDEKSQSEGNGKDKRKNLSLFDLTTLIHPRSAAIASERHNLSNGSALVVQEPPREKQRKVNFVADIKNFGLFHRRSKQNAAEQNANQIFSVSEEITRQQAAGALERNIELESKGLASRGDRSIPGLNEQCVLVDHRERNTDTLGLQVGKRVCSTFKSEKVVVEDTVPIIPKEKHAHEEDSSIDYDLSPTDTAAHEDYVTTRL
TRPC6 inhibitor = inhibitors of mouse TRPC6 channel | B-score at 10 µM | HEK293-TRPC6, membrane potential dye, ACh-evoked depolarization; active compounds read low | Q61143 | 310,000 compounds, 1.1% hits | AID 2553;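 active = B-score under library mean minus 3 SD, initial fluorescence not abnormally high, positive integrated signal ratio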;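 note: B-score derived from integrated fluorescence ratio over the kinetic read; more negative B-score means stronger inhibition of depolarization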
TRPC4 block = TRPC4 (mouse) channel inhibition | Q9QUQ5 | HEK293 TRPC4beta/mu-opioid, DAMGO-evoked Fluo4 calcium flux; active compounds read low | B-score at 10 µM | 300,000 compounds, 0.39% hits | AID 2247;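 active = B-score over 3 SD under the library average, no early fluorescence shift, positive overall ratio signal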
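Assay system – HEK293 line stably carrying TRPC4beta and mu-opioid receptor · Doses – single dose · Detection – Fluo4 calcium-dye fluorescence, kinetic read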
TRPC4 act = activators of mouse TRPC4 channel. Q9QUQ5. HEK293 TRPC4beta/mu-opioid, Fluo4 calcium fluorescence; active compounds read high. B-score at 10 µM. 310,000 compounds, 0.49% hits. AID 2237;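 active = B-score above 5 SD of library B-scores, and initial fluorescence ratio not above library mean plus 5 SD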;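 note: positive B-score marks a calcium rise read as TRPC4 activation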
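System – HEK293 cells stably co-expressing mouse TRPC4beta and mu-opioid receptor · Signal – Fluo4 calcium-sensitive dye fluorescence, kinetic, 1 Hz baseline · Benchmarks – buffer (low) and maximal DAMGO (high) · Read-out – B score of integrated fluorescence ratio per well · Incubation – dye loading 45 min room temperature, 110 s kinetic read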
TRPC6 act = activates the mouse TRPC6 cation channel; HEK293-TRPC6 membrane potential dye fluorescence; active compounds read high; B-score at 10 µM; 310,000 compounds, 0.13% hits; AID 2550;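 active = B-score of the integrated fluorescence ratio above library mean plus 3 SD, and starting fluorescence ratio within library mean plus 5 SD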;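 note: higher score means more depolarization so channel activation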
TRPC4 spec 2 = second check of whether TRPC6 inhibitors also affect mouse TRPC4; shares compounds with TRPC6 inhibitor; HEK293 TRPC4/MOR, membrane potential dye fluorescence; channel activated by saturating DAMGO dose; inhibition, % at 10 µM; 920 compounds, 42% hits;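 active = compounds whose fluorescence signal differed from control wells by over 3 SD, either direction, in both duplicate plates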
TRPC4 spec = mouse TRPC4 off-target activity of TRPC6 inhibitors; HEK293 TRPC4/mu-opioid, membrane potential fluorescence; activity change, negative = inhibition, % at 10 µM; 920 compounds, 61% hits; shares compounds with TRPC6 inhibitor;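 active = rise or fall in signal beyond 3 SD of buffer-only wells in both replicate plates, either sign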;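 note: integrated kinetic ratio of fluorescence range over baseline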
HEK293 MPD ctr 2-1 = parental HEK293 nonspecific activity of TRPC6 inhibitors, second screen. shares compounds with TRPC6 inhibitor. parental HEK293 membrane potential dye fluorescence; maximal acetylcholine challenge after compound addition. signal change vs control, % at 10 µM. 920 compounds, 31% hits. AID 2779;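 active = membrane potential signal moving either way by over 3 SD of the maximum-effect control, in both duplicate plates, meaning non-specific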
HEK293 MPD ctr-1 = checks TRPC6 inhibitor effects in parental HEK293 cells; membrane potential signal change, % at 10 µM; 920 compounds, 60% hits; parental HEK293 membrane potential dye fluorescence; AID 2780; shares compounds with TRPC6 inhibitor;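 active = membrane potential signal shifting up or down by more than 3 SD of buffer-only wells, on both duplicate plates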
HEK293 MPD ctr-2 = counter-screen for TRPC6 modulators: effect in parental HEK293 cells | shares compounds with TRPC6 inhibitor | membrane potential dye fluorescence | membrane potential signal change, % at 10 µM | 2,400 compounds, 51% hits | AID 488924;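 active = membrane potential signal moves up or down beyond 5 SD from buffer-only wells, on both duplicate plates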
HEK293 MPD ctr 2-2 = second counter-screen for TRPC6 modulators: effect in parental HEK293 cells | shares compounds with TRPC6 inhibitor | membrane potential dye fluorescence; after compound, maximal acetylcholine stimulation | inhibition, % at 10 µM | 2,400 compounds, 14% hits | AID 488926;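 active = membrane potential signal drops by more than 5 SD from the mean control signal, in both duplicate plates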;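 note: plate controls were acetylcholine ECmax control wells for no effect and buffer only wells for full effect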
TRPC4 ctr mod = mouse TRPC4 off-target activity of TRPC6 modulators. shares compounds with TRPC6 inhibitor. HEK293 TRPC4/mu-opioid, membrane potential fluorescence. AID 488927. 2,400 compounds, 69% hits. percent change from control (negative = decrease, positive = increase), % at 10 µM;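 active = membrane potential signal moved up or down beyond 5 SD of buffer control wells, in both duplicate plates, actives on both sides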;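 note: plate controls were assay buffer wells for no effect and DAMGO maximal-effect wells for full effect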
TRPC4 ctr inh 2 = second check of whether TRPC6 modulators also affect mouse TRPC4 | AID 488928 | 2,400 compounds, 55% hits | inhibition, % at 10 µM | HEK293 TRPC4/mu-opioid, membrane potential dye fluorescence; stimulated with maximal-effect DAMGO | shares compounds with TRPC6 inhibitor;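 active = drop in membrane potential signal beyond 5 SD of the control wells in both duplicate plates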;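 note: TRPC4 counter screen for TRPC6 hits run under conditions tuned for TRPC6 not TRPC4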
TRPC6 block conf = confirmation of mouse TRPC6 inhibitors. shares compounds with TRPC6 inhibitor. HEK293-TRPC6, membrane potential dye, ACh-evoked depolarization. inhibition, % at 10 µM. 3,300 compounds, 43% hits. AID 488960;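 active = fluorescence ratio falls more than 5 SD below the full-stimulation control mean, in both duplicate runs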;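 note: integrated fluorescence ratio of peak minus minimum over baseline after agonist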
TRPC6 act conf = mouse TRPC6 activator confirmation | 2,800 compounds, 11% hits | activation, % at 10 µM | HEK293-TRPC6 membrane potential dye fluorescence, FDSS | AID 488961 | shares compounds with TRPC6 inhibitor;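 active = ratio signal rise beyond 5 SD above unstimulated control wells' mean, seen in both duplicate runs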;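 note: plate controls were buffer EC0 wells for no effect and acetylcholine ECmax response for full effect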
* hit, by the source's call; i = inactive; nt = no result shown; + = active, no number. In the library only some 2.3% were active in any assay of this set; here they are far more common.

SMILES | TRPC4 potent | TRPC6 inhibitor | TRPC4 block | TRPC4 act | TRPC6 act | TRPC4 spec 2 | TRPC4 spec | HEK293 MPD ctr 2-1 | HEK293 MPD ctr-1 | TRPC6 block conf | TRPC6 act conf | others
CCOc1cc(/C=C(/C#N)C(=O)Nc2ccc(O)cc2)cc(Br)c1O | i | -9.71* | i | 43* | 27.9* | nt | nt | nt | nt | i | 177.0%* | HEK293 MPD ctr-2=831.0%*;HEK293 MPD ctr 2-2=193.5%*;TRPC4 ctr mod=114.0%*;TRPC4 ctr inh 2=29.0%*
C[n+]1cccc2ccc3c(c21)OC(N)=C(C#N)C3c1ccccc1 (stereo unspecified) | i | -9.16* | i | i | i | nt | nt | nt | nt | 74.5%* | i | HEK293 MPD ctr-2=-284.0%*;HEK293 MPD ctr 2-2=80.5%*;TRPC4 ctr mod=-47.5%*;TRPC4 ctr inh 2=60.0%*
CCCCCCn1c(=O)[nH]c2c(c1=O)CCC2 | i | i | i | i | i | nt | nt | nt | nt | nt | nt
O=C(O)c1ccc(N=Nc2c(-c3ccccc3)[nH]oc2=O)cc1 | i | i | i | i | i | nt | nt | nt | nt | nt | nt
O=C(c1ccc(N2CCCC2=O)cc1)N1CCN(c2ccccc2F)CC1 | i | i | i | i | i | nt | nt | nt | nt | nt | nt
CC1(C)C[C@@H](O)CC2(C1)C[C@]1(C)CC(O)[C@H]2C(C)(C)C1 (stereo partly specified) | i | i | i | i | i | nt | nt | nt | nt | nt | nt
Cc1cc(N(CCO)CCO)ccc1N=Nc1cc(F)ccc1F | i | -7.02* | i | i | i | 62.5%* | -21.8%* | i | -454.0%* | 62.9%* | i
C=CCN1C2CCCC1CC(NC(=O)Nc1cccc(C(C)=O)c1)C2 (stereo unspecified) | i | -5.37* | i | i | i | nt | nt | nt | nt | 85.0%* | nt | HEK293 MPD ctr-2=i;HEK293 MPD ctr 2-2=i;TRPC4 ctr mod=i;TRPC4 ctr inh 2=i
COC(=O)c1cc(S(=O)(=O)NCC2CCN(CCc3ccc(OC)cc3)CC2)cn1C | i | i | i | i | i | nt | nt | nt | nt | nt | nt
O=C(Nc1ccc(S(=O)(=O)N2CCCCC2c2cccnc2)cc1)c1c(F)cccc1F (stereo unspecified) | i | -5.06* | i | i | i | nt | nt | nt | nt | i | i | HEK293 MPD ctr-2=i;HEK293 MPD ctr 2-2=i;TRPC4 ctr mod=i;TRPC4 ctr inh 2=i
O=C(CNCc1cccc(Cl)c1)N1CCc2ccccc2C1 | i | i | i | i | i | nt | nt | nt | nt | nt | nt
O=[N+]([O-])C1=CC=C2C(=NC3(CCCCC3)N2O)C1=NC1CCCCC1 | i | i | i | i | i | nt | nt | nt | nt | nt | nt
C=CC[N+]1(CC#CCOC(c2ccccc2)c2ccccc2)CCOCC1 | i | -5.54* | i | i | i | nt | nt | nt | nt | 37.0%* | i | HEK293 MPD ctr-2=i;HEK293 MPD ctr 2-2=i;TRPC4 ctr mod=-16.5%*;TRPC4 ctr inh 2=i
N#C/C(=C/c1ccc(N2CCOCC2)o1)C(=O)Nc1ccccc1 | i | i | i | i | 50.4* | nt | nt | nt | nt | nt | 321.5%* | HEK293 MPD ctr-2=+;HEK293 MPD ctr 2-2=+;TRPC4 ctr mod=133.5%*;TRPC4 ctr inh 2=i
Cc1cccc(/C(N)=N/OC(=O)COc2ccc(Cl)cc2)c1 | i | i | i | i | i | nt | nt | nt | nt | nt | nt
